# Measured values of several laboratories.
# Protocols differ between the studies behind these lines.
# Observed: enzyme activity
# Mode: inhibitor
# DYRK1B: Dual specificity tyrosine-phosphorylation-regulated kinase 1B (DYRK1B, Homo sapiens, UniProt Q9Y463)
# NUAK1: NUAK family SNF1-like kinase 1 (NUAK1, Homo sapiens, UniProt O60285)
# Rock2: Rho-associated protein kinase 2 (Rock2, Rattus norvegicus, UniProt Q62868)
Compound,target,assay,setting,remaining activity
Cc1ccc(C(=O)Nc2ccc(CN3CCN(C)CC3)c(C(F)(F)F)c2)cc1C#Cc1cnc2cccnn12,"Mitogen-activated protein kinase kinase kinase 15 (MAP3K15, Homo sapiens, UniProt Q6ZN16)",,23.5 nM,67%
O=C(O)c1ccc2c(c1)nc(NCCc1cccc(Cl)c1)c1ccncc12,DYRK1B,radiometric,1 µM,112%
Cc1nn(CC(F)(F)F)cc1Nc1ncc(C2CC2)c(NCc2ccc(S(N)(=O)=O)cc2)n1,NUAK1,radiometric,1 µM,97%
COc1cccc(Nc2nc3cc(C(=O)O)ccc3c3cnccc23)c1,DYRK1B,radiometric,1 µM,35%
O=C(NCCCNc1nc(Nc2cccc(NC(=O)N3CCCC3)c2)ncc1Br)C1CCC1,"Inhibitor of nuclear factor kappa-B kinase subunit epsilon (IKBKE, Homo sapiens, UniProt Q14164)",radiometric,1 µM,-2%
CCCOc1ccc(OC)c(F)c1C(=O)c1ccc(C(=O)N[C@@H]2CNC[C@H]2NC(=O)c2ccc3[nH]ncc3c2)cc1,Rock2,,10 µM,-1%
COc1cccc(CCNc2nc3cc(C(=O)O)ccc3c3cncnc23)c1,"Dual specificity tyrosine-phosphorylation-regulated kinase 3 (DYRK3, Homo sapiens, UniProt O43781)",radiometric,1 µM,28%
Cc1cnc(NC2CCOCC2)nc1-n1cnc(C(=O)NC(CN)c2cc(F)cc(Cl)c2)c1 (stereo not drawn),Rock2,radiometric,1 µM,25%
Cc1nn(CC(F)(F)F)cc1Nc1ncc(C2CC2)c(NCCCNC(=O)C2CCC2)n1,NUAK1,radiometric,1 µM,82%
